{
  "source": "ChEMBL document CHEMBL1155548",
  "about": "“Synthesis and evaluation of new endomorphin-2 analogues containing (Z)-alpha,beta-didehydrophenylalanine (Delta(Z)Phe) residues” (J Med Chem, 2010)",
  "biological_target": "Delta-type opioid receptor (Homo sapiens, UniProt P41143)",
  "sequence (P41143 whole entry)": "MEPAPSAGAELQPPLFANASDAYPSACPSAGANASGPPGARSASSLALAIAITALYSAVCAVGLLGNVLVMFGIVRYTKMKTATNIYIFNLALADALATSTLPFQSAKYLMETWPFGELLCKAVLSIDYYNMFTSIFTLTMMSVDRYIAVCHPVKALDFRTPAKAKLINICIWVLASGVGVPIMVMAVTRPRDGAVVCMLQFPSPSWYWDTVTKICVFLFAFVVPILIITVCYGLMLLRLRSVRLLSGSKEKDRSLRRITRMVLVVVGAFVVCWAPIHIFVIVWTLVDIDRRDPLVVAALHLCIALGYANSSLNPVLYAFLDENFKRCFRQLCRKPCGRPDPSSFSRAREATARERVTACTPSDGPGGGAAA",
  "assay": "Displacement of [3H]DPDPE from human delta opioid receptor expressed in HEK293 cells up to 100 uM; call rule not given here",
  "type": "cell-based",
  "how_it_was_run": "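Crude membranes from transfected cells: HN9.10 cells expressing rat μ-opioid receptor, competed against μ-selective agonist [³H]DAMGO; HEK293 cells expressing human δ-opioid receptor, competed against δ-selective agonist [³H]DPDPE. Competitive displacement with three independent experiments, fitted by non-linear regression; Ki derived from IC50 via Cheng–Prusoff equation.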",
  "data": [
    {"smiles": "NC(=O)[C@H](Cc1ccccc1)NC(=O)/C(=C/c1ccccc1)NC(=O)[C@@H]1CCCN1C(=O)[C@@H](N)Cc1ccc(O)cc1", "values": [
      {"measurement": "Ki", "result": "Not Active"}
    ]}
  ]
}
